The target in series [1] is T1, Progesterone receptor (Homo sapiens, UniProt P06401).
T1 sequence (P06401 whole entry): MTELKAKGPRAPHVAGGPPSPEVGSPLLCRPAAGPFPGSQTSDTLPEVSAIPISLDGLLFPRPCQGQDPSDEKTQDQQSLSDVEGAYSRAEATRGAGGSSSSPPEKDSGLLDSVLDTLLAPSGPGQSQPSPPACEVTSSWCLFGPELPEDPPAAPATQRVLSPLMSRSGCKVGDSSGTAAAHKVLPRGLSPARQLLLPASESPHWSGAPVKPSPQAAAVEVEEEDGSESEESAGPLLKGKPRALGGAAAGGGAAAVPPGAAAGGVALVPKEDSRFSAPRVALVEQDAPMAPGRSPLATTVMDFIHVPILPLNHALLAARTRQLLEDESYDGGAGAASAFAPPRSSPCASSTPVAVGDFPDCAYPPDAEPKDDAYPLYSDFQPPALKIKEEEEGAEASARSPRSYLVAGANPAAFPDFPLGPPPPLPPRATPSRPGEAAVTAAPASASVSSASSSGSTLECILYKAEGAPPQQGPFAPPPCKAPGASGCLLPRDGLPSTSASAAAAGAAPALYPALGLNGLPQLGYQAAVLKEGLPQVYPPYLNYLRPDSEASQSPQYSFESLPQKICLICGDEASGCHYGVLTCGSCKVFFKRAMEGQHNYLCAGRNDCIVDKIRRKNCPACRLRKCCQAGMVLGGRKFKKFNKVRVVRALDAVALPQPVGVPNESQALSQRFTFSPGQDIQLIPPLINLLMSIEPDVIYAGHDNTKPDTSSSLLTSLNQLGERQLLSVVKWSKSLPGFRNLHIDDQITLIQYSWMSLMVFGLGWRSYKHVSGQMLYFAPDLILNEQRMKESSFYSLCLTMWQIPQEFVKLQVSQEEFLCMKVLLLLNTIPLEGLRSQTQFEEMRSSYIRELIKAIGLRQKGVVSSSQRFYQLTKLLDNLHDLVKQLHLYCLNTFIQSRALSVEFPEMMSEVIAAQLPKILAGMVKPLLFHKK
Description: Antagonist activity at PR in human T47D cells assessed as inhibition of progesterone-induced alkaline phosphatase expression after 24 hrs by alkaline phopshatase assay. The series is classed as cell-based. The essentials:
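T-47D cells seeded at 10^4 cells/well and incubated overnight at 37°C, 5% CO₂. Fresh medium with compound added for 24 h. Cells fixed in 1.8% formalin in PBS and washed. Substrate was 1 mg/mL p-nitrophenyl phosphate in diethanolamine buffer, pH 9.0, 2 mM MgCl₂, for 2 h at room temperature in the dark. Stopped with 1 M NaOH; absorbance read at 405 nm.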

Series [2] has as its target T2, Androgen receptor (Mus musculus, UniProt P19091).
T2 sequence (P19091 whole entry): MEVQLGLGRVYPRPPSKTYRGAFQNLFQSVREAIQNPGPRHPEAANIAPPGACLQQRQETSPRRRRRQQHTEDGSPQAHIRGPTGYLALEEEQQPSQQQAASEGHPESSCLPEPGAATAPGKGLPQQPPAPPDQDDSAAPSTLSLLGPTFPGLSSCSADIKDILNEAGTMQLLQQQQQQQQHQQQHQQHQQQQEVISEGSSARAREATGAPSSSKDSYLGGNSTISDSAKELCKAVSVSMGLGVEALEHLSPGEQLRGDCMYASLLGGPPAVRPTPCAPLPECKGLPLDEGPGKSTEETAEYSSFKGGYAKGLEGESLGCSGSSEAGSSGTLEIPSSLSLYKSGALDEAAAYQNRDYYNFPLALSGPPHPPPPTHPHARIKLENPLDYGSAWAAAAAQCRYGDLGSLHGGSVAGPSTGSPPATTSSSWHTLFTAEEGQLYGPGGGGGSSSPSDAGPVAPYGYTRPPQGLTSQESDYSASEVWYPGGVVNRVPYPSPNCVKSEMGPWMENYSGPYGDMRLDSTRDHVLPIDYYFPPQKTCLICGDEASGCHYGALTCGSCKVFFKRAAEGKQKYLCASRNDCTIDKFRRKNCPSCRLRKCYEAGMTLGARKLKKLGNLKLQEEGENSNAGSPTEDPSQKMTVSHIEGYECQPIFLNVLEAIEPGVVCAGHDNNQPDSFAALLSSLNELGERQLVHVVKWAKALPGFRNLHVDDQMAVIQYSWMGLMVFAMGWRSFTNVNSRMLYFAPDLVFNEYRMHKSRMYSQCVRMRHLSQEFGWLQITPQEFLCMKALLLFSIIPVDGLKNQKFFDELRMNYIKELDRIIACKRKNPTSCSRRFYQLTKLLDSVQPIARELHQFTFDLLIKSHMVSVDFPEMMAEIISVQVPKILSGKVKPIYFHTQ
Briefly: Antagonist activity at AR in mouse SC3 cells assessed as inhibition of dihydrotestosterone-induced cell growth 10^-5 to 10^-7 M measured after 3 days by CCK8 assay. In kind it is cell-based. The note with it: sc-3, 72 h. The essentials:
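SC-3 cells maintained in MEMα with 2% FBS and 1 nM DHT, 37°C, 5% CO2. Seeded at 20,000 cells/mL in MEMα with 2% charcoal-stripped FBS and held 24 h. Serial dilutions of compound (DMSO control) added with 1 nM DHT, then 3 days at 37°C. WST-8 (CCK-8) added for 2 h, absorbance read at 450 nm. Triplicate or more.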

Series [3] has as its target T1, Progesterone receptor. Briefly: Displacement of [1,2,6,7-3H]progesterone from recombinant human GST-tagged PR-LBD (675 to 933 residues) expressed in baculovirus-infected insect cells measured after 24 hrs by liquid scintillation counting method. In short, it runs like this:
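Incubated with 4 nM [³H]progesterone and compound (final DMSO 3%) for 24 h at 4°C in the dark. Nonspecific binding set with 200-fold excess unlabeled progesterone. Free ligand removed with dextran/γ-globulin-coated charcoal, 5 min at 4°C, then centrifuged; supernatant counted by liquid scintillation. Duplicates.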

Another series concerns the target T3, Glucocorticoid receptor (Homo sapiens, UniProt P04150).
T3 sequence (P04150 whole entry): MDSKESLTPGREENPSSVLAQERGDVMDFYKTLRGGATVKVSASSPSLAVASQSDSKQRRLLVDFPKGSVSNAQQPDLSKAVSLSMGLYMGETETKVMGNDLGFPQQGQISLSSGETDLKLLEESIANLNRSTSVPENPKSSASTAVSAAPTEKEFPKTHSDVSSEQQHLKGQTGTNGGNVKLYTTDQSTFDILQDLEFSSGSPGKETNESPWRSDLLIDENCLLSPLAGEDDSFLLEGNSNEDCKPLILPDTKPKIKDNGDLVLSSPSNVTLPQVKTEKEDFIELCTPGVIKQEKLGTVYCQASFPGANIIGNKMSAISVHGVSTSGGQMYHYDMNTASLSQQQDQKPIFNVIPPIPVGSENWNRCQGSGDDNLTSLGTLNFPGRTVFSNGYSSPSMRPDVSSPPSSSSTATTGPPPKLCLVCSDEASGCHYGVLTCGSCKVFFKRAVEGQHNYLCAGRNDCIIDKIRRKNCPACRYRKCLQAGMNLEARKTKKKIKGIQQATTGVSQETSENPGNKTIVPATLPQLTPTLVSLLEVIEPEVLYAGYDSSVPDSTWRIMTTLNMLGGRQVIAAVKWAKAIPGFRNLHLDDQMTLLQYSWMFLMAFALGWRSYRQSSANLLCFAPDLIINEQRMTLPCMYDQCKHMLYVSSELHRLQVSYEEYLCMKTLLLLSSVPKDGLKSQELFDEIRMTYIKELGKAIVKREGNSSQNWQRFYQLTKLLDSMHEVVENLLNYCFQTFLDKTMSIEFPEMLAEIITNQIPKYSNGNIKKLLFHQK
Briefly: Displacement of [3H]dexamethasone from human GR measured after 18 hrs by scintillation counting method. The essentials: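 hGR at 1.25 nM final in 50 mM KH₂PO₄ pH 7.4 with 10 mM sodium molybdate and 1 mM DTT. Incubated with 10^-9 M [³H]dexamethasone and compounds at 10^-7 to 10^-5 M, 0.4% DMSO, for 18 h. Nonspecific binding set with 10^-5 M triamcinolone acetonide. Bound ligand collected by vacuum filtration on glass-fiber filters and counted. Duplicates.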
(Displacement assays read how much labelled ligand stays bound in the presence of the test substance.)

Series [4] deals with T2, Androgen receptor. Description: Antagonist activity at AR in mouse SC3 cells assessed as inhibition of dihydrotestosterone-induced cell growth at 10^-5 M measured after 3 days by CCK8 assay. The series is classed as cell-based. The note with it: sc-3, 72 h, 10 µM. In short, it runs like this: (§1)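 SC-3 cells kept in MEMα with 2% FBS and 1 nM DHT at 37°C, 5% CO₂. Trypsinized, diluted to 20,000 cells/mL in MEMα with 2% charcoal-stripped FBS, seeded and held 24 h. Serial dilutions of compound or DMSO control added with 1 nM DHT. Incubated 3 days at 37°C. Cell number read by WST-8 (CCK-8), 2 h, absorbance at 450 nm. Triplicate or more.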
For orientation: Tetrazolium dyes change colour on reduction, which living cells bring about.

The species entered for another series is Mus musculus. Briefly: Cytotoxicity against mouse SC3 cells assessed as effect on cell growth at 10^-5 to 10^-7 M after 3 days by CCK8 assay. In kind it is toxicity. The note with it: sc-3, 72 h. The essentials: as §1

Molecules are shown by their SMILES.

The IC50 is the concentration needed to halve the response being measured. For `N#Cc1ccc(-c2ccc3oc(=O)ccc3c2)[nH]1`, the 50% inhibitory concentration (IC50) at Progesterone receptor [1] came out at 140 nM.

Consider `N#Cc1ccc(-c2ccc3oc(=O)ccc3c2)n1Cc1cc(F)cc(F)c1`, for which, at Progesterone receptor [1], the half-inhibitory concentration (IC50) was determined as 160 nM.

In the case of `CCn1c(C#N)ccc1-c1ccc2oc(=O)ccc2c1`, the IC50 on Progesterone receptor [1] worked out at 220 nM.

As to `N#Cc1ccc(-c2ccc3oc(=O)ccc3c2)n1Cc1c(F)c(F)c(F)c(F)c1F`, at Progesterone receptor [1], the concentration for half-maximal inhibition (IC50) is 190 nM.

For the molecule `N#Cc1ccc(Cn2c(C#N)ccc2-c2ccc3oc(=O)ccc3c2)cc1`, the IC50 at Progesterone receptor [1] turned out to be 290 nM.

Turning to `N#Cc1ccc(-c2ccc3oc(=O)ccc3c2)n1Cc1ccc([N+](=O)[O-])cc1`, at Progesterone receptor [1], the IC50 stood at 450 nM.

As to `N#Cc1ccc(-c2ccc3oc(=O)ccc3c2)s1`, the IC50 on Progesterone receptor [1] is 140 nM.

As to `COc1cc2oc(=O)cc(C)c2cc1-c1ccc(C#N)[nH]1`, at Progesterone receptor [1], the half-maximal inhibitory concentration (IC50) was found to be 260 nM.

As to `CC(C)(O)C(=O)Nc1ccc([N+](=O)[O-])c(C(F)(F)F)c1` [HYDROXYFLUTAMIDE], the “inhibition (INH)” value at Androgen receptor [2] is on record as “Active”.

As for `CCCCCCn1c(C#N)ccc1-c1ccc2oc(=O)ccc2c1`, the 50% inhibitory concentration (IC50) at Progesterone receptor [1] stood at 34 nM; at Progesterone receptor [3], 160 nM.

`COc1cc2oc(=O)cc(C)c2cc1-c1ccc(C#N)n1Cc1ccccc1`: the half-inhibitory concentration (IC50) at Progesterone receptor [1] was 230 nM.

`N#Cc1ccc(-c2ccc3oc(=O)ccc3c2)n1Cc1ccc2ccccc2c1`: the IC50 on Progesterone receptor [1] is 290 nM.

As to `CCN(CC)c1cc2oc(=O)ccc2cc1-c1ccc(C#N)[nH]1`, the IC50 on Progesterone receptor [1] was determined as 120 nM.

For the molecule `Cc1ccc(-c2ccc3oc(=O)ccc3c2)s1`, the IC50 at Progesterone receptor [1] amounted to 440 nM.

As to `COc1cc2oc(=O)cc(C)c2cc1-c1ccc(C#N)n1CC1CCCCC1`, the IC50 at Progesterone receptor [1] stood at 550 nM.

For the molecule `CCN(CC)c1cc2oc(=O)ccc2cc1-c1ccc(C#N)n1C`, the values for the IC50 on Progesterone receptor [1], at Progesterone receptor [3] and on Glucocorticoid receptor were 240 nM, 1360 nM and 10000 nM, respectively. Further, at Androgen receptor [4], the “inhibition (INH)” value was “Active”. Also, the Activity entry in the series listed under Mus musculus was “Non-Toxic”.

Consider `O=c1ccc2cc(-c3sccc3Cl)ccc2o1`, for which the IC50 at Progesterone receptor [1] stood at 230 nM.

Consider `Cc1ccsc1-c1ccc2oc(=O)ccc2c1`, for which the 50% inhibitory concentration (IC50) on Progesterone receptor [1] was 150 nM.

For `N#CCn1c(C#N)ccc1-c1ccc2oc(=O)ccc2c1`, the IC50 on Progesterone receptor [1] worked out at 15800 nM.

On to `CC(=O)c1ccc(-c2ccc3oc(=O)ccc3c2)s1`, for which the IC50 at Progesterone receptor [1] was found to be 240 nM.

Turning to `CCN(CC)c1cc2oc(=O)ccc2cc1-c1ccc(C#N)n1CC`, the half-inhibitory concentration (IC50) on Progesterone receptor [1] is 250 nM.

`COc1cc2oc(=O)cc(C)c2cc1-c1ccc(C#N)n1Cc1ccc(C#N)cc1`: the IC50 on Progesterone receptor [1] is 480 nM.

Regarding `COc1cc2oc(=O)cc(C)c2cc1-c1ccc(C#N)n1Cc1ccc(F)cc1`, the IC50 at Progesterone receptor [1] is 570 nM.

In the case of `N#Cc1ccc(-c2ccc3oc(=O)ccc3c2)n1CC1CCCCC1`, the IC50 at Progesterone receptor [1] is 31 nM.

`CCCCCCn1c(C#N)ccc1-c1cc2c(C)cc(=O)oc2cc1OC`: the half-maximal inhibitory concentration (IC50) on Progesterone receptor [1] came out at 180 nM.

On to `COc1cc2oc(=O)cc(C)c2cc1-c1ccc(C#N)n1C`, for which the concentration for half-maximal inhibition (IC50) at Progesterone receptor [1] worked out at 24 nM; on Progesterone receptor [3], 990 nM. In addition, the “inhibition (INH)” value at Androgen receptor [2] is on record as “Active”. In the series filed under Mus musculus, the Activity entry was “Non-Toxic”.

With `CCN(CC)c1cc2oc(=O)ccc2cc1-c1ccc(C#N)n1Cc1ccccc1`, on Progesterone receptor [1], the 50% inhibitory concentration (IC50) was 580 nM.

On to `N#Cc1ccc(-c2ccc3oc(=O)ccc3c2)n1Cc1ccc(F)cc1`, for which the IC50 at Progesterone receptor [1] was 210 nM.

As to `CCn1c(C#N)ccc1-c1cc2c(C)cc(=O)oc2cc1OC`, on Progesterone receptor [1], the 50% inhibitory concentration (IC50) turned out to be 38 nM.

Consider `Cc1cc(=O)oc2cc(O)c(-c3ccc(C#N)n3C)cc12`, for which the half-maximal inhibitory concentration (IC50) on Progesterone receptor [1] was 300 nM; at Progesterone receptor [3], 15700 nM.

For `CCN(CC)c1cc2oc(=O)ccc2cc1-c1ccc(C#N)n1CC#N`, the IC50 on Progesterone receptor [1] came to 850 nM.

On to `N#Cc1ccc(-c2ccc3oc(=O)ccc3c2)n1Cc1ccccc1`, for which the half-inhibitory concentration (IC50) on Progesterone receptor [1] came out at 56 nM; at Progesterone receptor [3] it was 790 nM.

Source of the values: ChEMBL document CHEMBL3861998, “Development of 6-arylcoumarins as nonsteroidal progesterone antagonists. Structure-activity relationships and fluorescence properties” (Bioorg Med Chem, 2016).
